Assay results as given in ChEMBL document CHEMBL1629690, “Development of hexadecyloxypropyl tenofovir (CMX157) for treatment of infection caused by wild-type and nucleoside/nucleotide-resistant HIV” (Antimicrob Agents Chemother, 2010).

How the values were obtained:
[1] = test system: Human immunodeficiency virus 1; assay: Antiviral activity against HIV1 71361-1 harboring reverse transcriptase 65R mutant gene infected in human PBMC by ELISA; type: functional, organism-based; settings: Human immunodeficiency virus 1, 71361-1
Outline: (§1)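 Fresh PBMCs pooled from at least two HIV- and HBV-seronegative donors, stimulated with PHA 4 μg/ml for 48–72 h and kept in rhIL-2 20 U/ml. Seeded at 5 × 10^4 cells/well and infected with RT-mutant HIV-1 clones at MOI ~0.1. Nine compound concentrations, triplicate wells, 7-day incubation. EC50 reported as mean ± SD of one to three independent experiments.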

[2] = test system: Human immunodeficiency virus 1; assay: Antiviral activity against HIV1 isolate 160 harboring reverse transcriptase S68G/V75(I/T)/F77L/Y115F/F116Y /Q151M mutant gene by phenosense assay; type: functional, organism-based; settings: Human immunodeficiency virus 1, isolate 160
Outline: (§2)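 Recombinant-virus PhenoSense HIV assay run on a panel of 30 NRTI-resistant HIV-1 mutants and two wild-type viruses. Each virus is tested across increasing drug concentrations to give an inhibition curve and EC50. Fold change is the test recombinant EC50 divided by the EC50 of the drug-sensitive wild-type reference virus.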

[3] = test system: Human immunodeficiency virus 1; assay: Antiviral activity against HIV1 isolate 200 harboring reverse transcriptase M41L/L210W/T215Y mutant gene by phenosense assay relative to wild type; type: functional; outline: as §2
[4] = test system: Human immunodeficiency virus 1; assay: Antiviral activity against HIV1 isolate 162 harboring reverse transcriptase A62V/V75I/F77L/Y115F/F116Y/Q151M/M184V mutant gene by phenosense assay; type: functional, organism-based; settings: Human immunodeficiency virus 1, isolate 162; outline: as §2
[5] = test system: Human immunodeficiency virus 1; assay: Antiviral activity against HIV1 isolate 071 harboring reverse transcriptase 65R/S68N/184V mutant gene by phenosense assay; type: functional, organism-based; settings: Human immunodeficiency virus 1, isolate 071; outline: as §2
[6] = test system: Human immunodeficiency virus 1; assay: Antiviral activity against HIV1 8415-2 harboring reverse transcriptase 65R/184V mutant gene infected in human PBMC by ELISA; type: functional, organism-based; settings: Human immunodeficiency virus 1, 8415-2; outline: as §1
[7] = test system: Human immunodeficiency virus 1; assay: Antiviral activity against HIV1 7303-3 harboring reverse transcriptase 41L/44D/67N/69D/118I/210W/215Y mutant gene infected in human PBMC by ELISA; type: functional, organism-based; settings: Human immunodeficiency virus 1, 7303-3; outline: as §1
[8] = test system: Human immunodeficiency virus 1; assay: Antiviral activity against HIV1 isolate 166 harboring reverse transcriptase L74V mutant gene obtained as site-directed mutant of NL4-3 by phenosense assay; type: functional, organism-based; settings: Human immunodeficiency virus 1, isolate 166; outline: as §2
[9] = test system: Human immunodeficiency virus 1; assay: Antiviral activity against HIV1 isolate 166 harboring reverse transcriptase L74V mutant gene obtained as site-directed mutant of NL4-3 by phenosense assay relative to wild type; type: functional; outline: as §2
[10] = test system: Human immunodeficiency virus 1; assay: Antiviral activity against HIV1 isolate 217 harboring reverse transcriptase D67N/K70E/M184V mutant gene by phenosense assay; type: functional, organism-based; settings: Human immunodeficiency virus 1, isolate 217
Outline: (§3)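 PhenoSense HIV recombinant virus assay: patient-derived HIV-1 with major NRTI resistance mutations tested against increasing drug concentrations to give inhibition curves. EC50 is the concentration giving 50% inhibition. Fold change is the test recombinant EC50 divided by the EC50 of a drug-sensitive wild-type reference virus. Panel of 30 NRTI-resistant isolates plus two wild-type viruses.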

[11] = test system: Human immunodeficiency virus 1; assay: Antiviral activity against HIV1 NL 4-3 expressing wild type reverse transcriptase infected in human PBMC by ELISA; type: functional, organism-based; settings: Human immunodeficiency virus 1, NL 4-3
Outline: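 Fresh donor PBMCs, HIV- and HBV-seronegative, were stimulated with 4 μg/ml PHA for 48 to 72 h and kept on 20 U/ml rhIL-2. Cells pooled from at least two donors were seeded at 5 × 10^4 per well and infected at MOI ~0.1. Nine compound concentrations were run in triplicate wells for 7 days.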

[12] = test system: Human immunodeficiency virus 1; assay: Antiviral activity against HIV1 isolate 185 harboring reverse transcriptase T215Y mutant gene by phenosense assay; type: functional, organism-based; settings: Human immunodeficiency virus 1, isolate 185; outline: as §2
[13] = test system: Human immunodeficiency virus 1; assay: Antiviral activity against HIV1 isolate 212 harboring reverse transcriptase L210W/T215Y mutant gene by phenosense assay; type: functional, organism-based; settings: Human immunodeficiency virus 1, isolate 212; outline: as §3
[14] = test system: Human immunodeficiency virus 1; assay: Antiviral activity against HIV1 isolate 157 harboring reverse transcriptase L74V/M184V mutant gene by phenosense assay; type: functional, organism-based; settings: Human immunodeficiency virus 1, isolate 157; outline: as §2
[15] = test system: Human immunodeficiency virus 1; assay: Antiviral activity against HIV1 isolate 061 harboring reverse transcriptase M41L/D67N/K70R/M184V/L210W/T215Y/K219E mutant gene by phenosense assay relative to wild type; type: functional; outline: as §2
[16] = test system: Human immunodeficiency virus 1; assay: Antiviral activity against HIV1 isolate 153 harboring reverse transcriptase L74V mutant gene by phenosense assay; type: functional, organism-based; settings: Human immunodeficiency virus 1, isolate 153; outline: as §2
[17] = test system: Human immunodeficiency virus 1; assay: Antiviral activity against HIV1 isolate 071 harboring reverse transcriptase 65R/S68N/184V mutant gene by phenosense assay relative to wild type; type: functional; outline: as §2
[18] = test system: Human immunodeficiency virus 1; assay: Antiviral activity against HIV1 isolate 056 expressing wild type reverse transcriptase gene by phenosense assay; type: functional, organism-based; settings: Human immunodeficiency virus 1, isolate 056
Outline: (§4)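 In the PhenoSense recombinant virus assay, virus was tested against increasing drug concentrations. EC50 came from the inhibition curve and was compared with a drug-sensitive reference virus.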

[19] = test system: Human immunodeficiency virus 1; assay: Antiviral activity against HIV1 isolate 204 harboring reverse transcriptase M41L/L210W/T215Y/M184V mutant gene by phenosense assay relative to wild type; type: functional; outline: as §3
[20] = test system: Human immunodeficiency virus 1; assay: Antiviral activity against HIV1 isolate 201 harboring reverse transcriptase M41L/L210W/T215Y mutant gene by phenosense assay; type: functional, organism-based; settings: Human immunodeficiency virus 1, isolate 201; outline: as §2
[21] = test system: Human immunodeficiency virus 1; assay: Antiviral activity against HIV1 isolate 194 harboring reverse transcriptase M41L/T215Y/M184V mutant gene by phenosense assay relative to wild type; type: functional; outline: as §2
[22] = test system: Human immunodeficiency virus 1; assay: Antiviral activity against HIV1 isolate 212 harboring reverse transcriptase L210W/T215Y mutant gene by phenosense assay relative to wild type; type: functional; outline: as §3
[23] = test system: Human immunodeficiency virus 1; assay: Antiviral activity against HIV1 isolate 063 harboring reverse transcriptase M41L/D67N/K70R/M184V/L210W/T215Y/K219E mutant gene by phenosense assay; type: functional, organism-based; settings: Human immunodeficiency virus 1, isolate 063; outline: as §2
[24] = test system: Human immunodeficiency virus 1; assay: Antiviral activity against HIV1 isolate 192 harboring reverse transcriptase M41L/T215Y mutant gene by phenosense assay relative to wild type; type: functional; outline: as §2
[25] = test system: Human immunodeficiency virus 1; assay: Antiviral activity against HIV1 isolate 180 harboring reverse transcriptase K65R mutant gene obtained as site-directed mutant of NL4-3 by phenosense assay; type: functional, organism-based; settings: Human immunodeficiency virus 1, isolate 180; outline: as §2
[26] = test system: Human immunodeficiency virus 1; assay: Antiviral activity against HIV1 isolate 188 harboring reverse transcriptase T215Y/M184V mutant gene by phenosense assay; type: functional, organism-based; settings: Human immunodeficiency virus 1, isolate 188; outline: as §2
[27] = test system: Human immunodeficiency virus 1; assay: Antiviral activity against HIV1 isolate 211 harboring reverse transcriptase D67N/K70R/T215F/K219E/M184V mutant gene by phenosense assay; type: functional, organism-based; settings: Human immunodeficiency virus 1, isolate 211; outline: as §3
[28] = test system: Human immunodeficiency virus 1; assay: Antiviral activity against HIV1 isolate 057 expressing wild type reverse transcriptase gene by phenosense assay; type: functional, organism-based; settings: Human immunodeficiency virus 1, isolate 057; outline: as §4
[29] = test system: Human immunodeficiency virus 1; assay: Antiviral activity against HIV1 isolate 067 harboring reverse transcriptase A62V/D67G/T69SVG/V75I/T215I mutant gene by phenosense assay relative to wild type; type: functional; outline: as §2
[30] = test system: Human immunodeficiency virus 1; assay: Antiviral activity against HIV1 isolate 153 harboring reverse transcriptase L74V mutant gene by phenosense assay relative to wild type; type: functional; outline: as §2
[31] = test system: Human immunodeficiency virus 1; assay: Antiviral activity against HIV1 52534-2 harboring reverse transcriptase 41L//74V/210W/215Y/184V/69SSS mutant gene infected in human PBMC by ELISA; type: functional, organism-based; settings: Human immunodeficiency virus 1, 52534-2; outline: as §1

Structure (SMILES) | EC50 [2] [µM] | fold change (FC) [3] | EC50 [4] [µM] | EC50 [5] [µM] | EC50 [8] [nM] | fold change (FC) [9] | EC50 [10] [µM] | EC50 [12] [µM] | EC50 [13] [µM] | EC50 [14] [µM] | fold change (FC) [15] | EC50 [16] [nM] | fold change (FC) [17] | EC50 [18] [nM] | fold change (FC) [19] | EC50 [20] [µM] | fold change (FC) [21] | fold change (FC) [22] | EC50 [23] [µM] | fold change (FC) [24] | further results
CCCCCCCCCCCCCCCCOCCCOP(=O)(O)CO[C@H](C)Cn1cnc2c(N)ncnc21 [TENOFOVIR EXALIDEX] | 0.0037 | 3.2 | 0.0031 | 0.0027 | 1.5 | 0.8 | 0.0015 | 0.005 | 0.0028 | 0.00066 | 2.1 | 1.2 | 1.5 | 1.7 | 1.4 | 0.0066 | 1.6 | 1.5 | 0.0052 | 2.1 | EC50 [1]: 13 nM; EC50 [6]: 1.8 nM; EC50 [7]: 19 nM; EC50 [11]: 1.5 nM; EC50 [25]: 0.0047 µM; EC50 [26]: 0.0017 µM; EC50 [27]: 0.0019 µM; EC50 [28]: 1.6 nM; fold change (FC) [29]: 31; fold change (FC) [30]: 0.66; EC50 [31]: 9 nM
Nc1nc(NC2CC2)c2ncn([C@H]3C=C[C@@H](CO)C3)c2n1 [ABACAVIR] | 34 | 2.8 | > 52 | 12 | 3300 | 1.9 | 5.1 | 3.7 | 3.6 | 9.2 | 9.1 | 3400 | 6.6 | 1500 | 5 | 4.2 | 5.4 | 2.1 | 14 | 1.9 | EC50 [25]: 4.6 µM; EC50 [26]: 7.6 µM; EC50 [27]: 7.7 µM; EC50 [28]: 1700 nM; fold change (FC) [29]: 18; fold change (FC) [30]: 1.9
Nc1nc(=O)n([C@@H]2CS[C@H](CO)O2)cc1F [EMTRICITABINE] | 35 | 3.7 | > 100 | > 100 | 1700 | 1.5 | > 100 | 2.6 | 2.6 | > 100 | >63 | 2100 | >88 | 890 | >88 | 2.2 | >88 | 2.3 | > 100 | 2.7 | EC50 [25]: 13 µM; EC50 [26]: > 100 µM; EC50 [27]: > 100 µM; EC50 [28]: 1600 nM; fold change (FC) [29]: 26; fold change (FC) [30]: 1.9
Nc1ccn([C@@H]2CS[C@H](CO)O2)c(=O)n1 [LAMIVUDINE] | 90 | 2.7 | > 300 | > 300 | 6100 | 1.6 | > 300 | 6.1 | 7.3 | > 300 | >71 | 7000 | >80 | 3200 | >80 | 5.9 | >80 | 1.9 | > 300 | 2 | EC50 [25]: 43 µM; EC50 [26]: > 300 µM; EC50 [27]: > 300 µM; EC50 [28]: 4400 nM; fold change (FC) [29]: 12; fold change (FC) [30]: 1.9
